Results reported in ChEMBL document CHEMBL1147233, “Chemistry and structure-activity relationship of HIV-1 integrase inhibitor integracide B and related natural products” (J Nat Prod, 2003).

Legend:
[1] = target: T1, Human immunodeficiency virus type 1 integrase (Human immunodeficiency virus 1, UniProt Q7ZJM1); experiment: Inhibition of recombinant HIV1 integrase using unprocessed donor DNA by coupled assay
How it was run: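 Unprocessed donor DNA and inhibitor incubated with recombinant integrase together for 30 min, then target DNA added; strand-transfer product measured. Final DMSO 10%. IC50 from serial 2-fold dilutions in duplicate or triplicate; values without error limits are the average of these.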

[2] = target: T1, Human immunodeficiency virus type 1 integrase; experiment: Inhibition of recombinant HIV1 integrase using preprocessed donor DNA treated after washing excess enzyme by strand transfer assay
How it was run: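 Integrase preincubated with preprocessed donor DNA, unbound enzyme washed off, then target DNA and inhibitor added together. Strand transfer product measured. Final DMSO 10%. IC50 from serial 2-fold dilutions run in duplicate or triplicate; values without error limits are the average of these.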

[3] = target: T1, Human immunodeficiency virus type 1 integrase; experiment: Inhibition of HIV1 integrase assessed as inhibition of 3'-end processing reaction
How it was run: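 Specific 3′-end processing of LTR donor-sequence oligonucleotide substrates, run with […]. IC₅₀ values without error limits are the average of duplicate or triplicate data sets.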

[4] = system: Human immunodeficiency virus 1; experiment: Antiviral activity against HIV1 infected in human H9 cells; type: functional; details: Human immunodeficiency virus 1, H9; read-out: CIC95
How it was run: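 Multiple-cycle viral spread assay in HIV-1-infected H9 T-lymphoid cells; value is CIC95, the concentration giving >95% protection from viral infection.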

[5] = target: T1, Human immunodeficiency virus type 1 integrase; experiment: Inhibition of recombinant HIV1 integrase using preprocessed donor DNA by assembly assay
How it was run: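 Recombinant integrase and inhibitor were incubated with preprocessed donor DNA, unbound integrase was washed off, then target DNA was added. The read-out is the strand-transfer product. Final DMSO was 10%. IC₅₀ came from 2-fold dilution series run in duplicate or triplicate.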

[6] = target: T1, Human immunodeficiency virus type 1 integrase; experiment: Inhibition of HIV1 integrase-mediated preintegration complex formation by Southern blotting
How it was run: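 Preintegration complexes were isolated from HIV-1-infected cells, partially purified and used in an integration reaction. Products were analysed by Southern blotting and quantified by phosphorimaging. IC₅₀ values without error limits are the average of duplicate or triplicate data sets.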

[7] = target: Type II restriction enzyme EcoRI (Escherichia coli, UniProt P00642); experiment: Inhibition of Escherichia coli ECOR1
[8] = Inhibition of DNAse

Sequence of Type II restriction enzyme EcoRI (P00642 whole entry): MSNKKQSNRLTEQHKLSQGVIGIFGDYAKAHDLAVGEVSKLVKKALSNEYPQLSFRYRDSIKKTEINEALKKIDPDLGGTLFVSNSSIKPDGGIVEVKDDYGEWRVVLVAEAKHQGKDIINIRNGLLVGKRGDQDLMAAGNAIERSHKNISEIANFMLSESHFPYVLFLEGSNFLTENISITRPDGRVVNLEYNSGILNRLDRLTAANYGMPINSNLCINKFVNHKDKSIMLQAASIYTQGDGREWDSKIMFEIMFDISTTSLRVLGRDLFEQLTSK
T1 sequence (Q7ZJM1 whole entry): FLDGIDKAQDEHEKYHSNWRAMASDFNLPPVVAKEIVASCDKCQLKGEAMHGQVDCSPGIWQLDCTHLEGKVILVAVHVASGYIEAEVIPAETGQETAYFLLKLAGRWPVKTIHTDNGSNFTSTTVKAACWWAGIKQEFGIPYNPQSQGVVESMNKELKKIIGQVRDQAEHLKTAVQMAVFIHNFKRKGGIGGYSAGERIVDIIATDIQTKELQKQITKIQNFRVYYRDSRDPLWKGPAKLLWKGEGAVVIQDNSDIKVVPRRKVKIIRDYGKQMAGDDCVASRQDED

Compound | IC50 [1] [µM] | IC50 [2] [µM] | IC50 [3] [µM] | IC95 [4] [µM] | IC50 [5] [µM] | IC50 [6] [µM] | IC50 [7] [µM] | IC50 [8] [µM]
CC(=O)O[C@H]1[C@H](O)C2=C(CC[C@H]3C(C)(C)[C@@H](OS(=O)(=O)O)[C@H](OC(=O)CCCCCCCCCCCCCCCO)C[C@]23C)[C@@H]2CC[C@H]([C@H](C)CCC3(C(C)(C)O)CO3)[C@]21C (some centres undefined) | 5.6 | 5.6 | 2 | > 50 | 12 | 50 | > 50 | > 50
C=C(CC[C@@H](C)[C@H]1CC[C@H]2C3=C([C@@H](O)[C@H](OC(C)=O)[C@]12C)[C@@]1(C)C[C@@H](O)[C@H](OS(=O)(=O)O)C(C)(C)[C@@H]1CC3)C(C)C | 5 | 15 | 5 | 50 | 10 | 30 | > 50 | > 50
C=C(CC[C@@H](C)[C@H]1CC=C2C3=C([C@@H](O)[C@H](OC(C)=O)[C@@]21C)[C@@]1(C)C[C@@H](O)[C@H](OC(=O)CCC(=O)O)C(C)(C)[C@@H]1CC3)C(C)C | 3 | 12 | 5 | 6 |  |  | > 50 | > 50
C=C(CC[C@@H](C)[C@H]1CC=C2C3=C([C@@H](O)[C@H](OC(C)=O)[C@@]21C)[C@@]1(C)C[C@@H](O)[C@H](OS(=O)(=O)O)C(C)(C)[C@@H]1CC3)C(C)C [INTEGRACIDE A] | 4 | 9 | 5 | 25 |  | 50 | > 50 | > 50
